ChEMBL document CHEMBL4627381, “Licochalcone A Selectively Resensitizes ABCG2-Overexpressing Multidrug-Resistant Cancer Cells to Chemotherapeutic Drugs” (J Nat Prod, 2020)

How the values were obtained:
NCI-H460 = assay: Effect on topotecan-induced cytotoxicity against human H460 cells assessed as fold change in topotecan IC50 at 3 uM after 72 hrs by MTT assay relative to topotecan IC50; format: functional
Procedure, shortened: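 Parental S1 colon and H460 lung cancer cells were exposed for 72 h to a mitoxantrone or topotecan concentration series, with or without modulator at 0.5–3.0 μM, and read by MTT. Fold-reversal is IC50 without modulator divided by IC50 with modulator, taken from dose-response curves of three independent experiments.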

[1] = target: T1, Broad substrate specificity ATP-binding cassette transporter ABCG2 (Homo sapiens, UniProt Q9UNQ0); assay: Reversal of ABCG2 (unknown origin)-mediated multidrug resistance in human H460-MX20 cells assessed as fold change in mitoxantrone IC50 at 0.5 uM after 72 hrs by MTT assay relative to mitoxantrone IC50; format: cell-based
T1 sequence (Q9UNQ0 whole entry): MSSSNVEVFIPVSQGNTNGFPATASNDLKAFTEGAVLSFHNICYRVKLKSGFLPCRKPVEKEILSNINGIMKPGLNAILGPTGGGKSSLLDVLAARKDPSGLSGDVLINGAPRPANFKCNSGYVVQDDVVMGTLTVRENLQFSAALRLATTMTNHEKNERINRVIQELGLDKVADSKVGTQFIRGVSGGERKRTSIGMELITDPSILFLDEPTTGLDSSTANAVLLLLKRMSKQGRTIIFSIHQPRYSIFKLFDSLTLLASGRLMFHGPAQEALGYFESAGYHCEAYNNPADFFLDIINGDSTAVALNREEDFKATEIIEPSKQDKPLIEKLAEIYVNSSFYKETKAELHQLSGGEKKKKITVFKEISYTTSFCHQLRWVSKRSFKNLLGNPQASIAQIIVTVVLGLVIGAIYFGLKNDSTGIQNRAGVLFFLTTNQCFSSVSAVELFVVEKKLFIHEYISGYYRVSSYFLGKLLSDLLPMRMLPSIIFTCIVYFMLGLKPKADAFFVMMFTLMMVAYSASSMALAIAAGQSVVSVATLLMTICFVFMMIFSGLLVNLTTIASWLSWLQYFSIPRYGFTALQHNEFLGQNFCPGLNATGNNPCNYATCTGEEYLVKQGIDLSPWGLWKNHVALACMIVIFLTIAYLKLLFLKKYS
Procedure, shortened: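 Cells held drug-free 7 days, seeded at 5000 per well for 24 h, then exposed 72 h to mitoxantrone or topotecan dilutions with DMSO (≤0.5%), LCA 0.5–3.0 μM, or Ko143 1.0 μM. Viability was read by MTT. IC50 came from fitted dose-response curves of three independent experiments. Fold-reversal = IC50 without modulator divided by IC50 with modulator.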

HEK293 [2] = assay: Effect on mitoxantrone-induced cytotoxicity against HEK293 cells assessed as fold change in mitoxantrone IC50 at 3 uM after 72 hrs by CCK8 assay relative to mitoxantrone IC50; format: cell-based; settings: human, hek293, 72 h
Procedure, shortened: (§1)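 Reversal assay in parental pcDNA-HEK293 and transfected HEK293 lines (ABCB1 for colchicine, ABCC1 for etoposide, ABCG2 for mitoxantrone/topotecan). Substrate drug series was given with or without nontoxic modulator (0.5, 1.0, 2.0 or 3.0 μM) for 72 h, with a CCK-8 read-out. Fold-reversal is substrate IC50 without modulator divided by IC50 with modulator. Three independent experiments.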

S1-M1-80 [3] = assay: Potentiation of topotecan-induced apoptosis in human S1-M1-80 cells harboring ABCG2 (unknown origin) assessed as necrotic cells at 10 uM incubated for 48 hrs by annexin V/propidium iodide staining based flow cytometry (reference value: 0.4%); format: functional
HEK293 [4] = assay: Effect on topotecan-induced cytotoxicity against HEK293 cells assessed as fold change in topotecan IC50 at 0.5 uM after 72 hrs by CCK8 assay relative to topotecan IC50; format: cell-based; settings: human, hek293, 72 h; procedure, shortened: as §1
[5] = target: T1, Broad substrate specificity ATP-binding cassette transporter ABCG2; assay: Reversal of ABCG2 (unknown origin)-mediated multidrug resistance in human S1-M1-80 cells assessed as fold-change in topotecan IC50 at 0.5 uM after 72 hrs by MTT assay relative to topotecan IC50; format: cell-based; settings: s1-m1-80, 72 h
Procedure, shortened: (§2)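 MTT readout in S1-M1-80 colon cancer cells (mitoxantrone-selected, held in 80 μM mitoxantrone, then drug-free 7 days before assay). Cells were seeded at 5000/well for 24 h, then given increasing mitoxantrone or topotecan with DMSO or non-toxic modulator for 72 h at 37 °C. IC50 came from fitted dose-response curves (at least three independent experiments). Fold-reversal = IC50 without modulator ÷ IC50 with modulator.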

[6] = target: T2, ATP-dependent translocase ABCB1 (Homo sapiens, UniProt P08183); assay: Reversal of human ABCB1-mediated multidrug resistance in HEK293/MDR19 cells assessed as fold change in colchicine IC50 at 3 uM after 72 hrs by CCK8 relative to colchicine IC50; format: cell-based
Procedure, shortened: (§3)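 Cells were seeded at 5000/well for 24 h, then given colchicine, etoposide, mitoxantrone or topotecan ± non-toxic modulator (0.5–3.0 μM) for 72 h, with DMSO up to 0.5%. IC50 came from fitted curves (mean ± SD, three experiments). Fold-reversal = IC50 without modulator ÷ IC50 with modulator.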

[7] = target: T1, Broad substrate specificity ATP-binding cassette transporter ABCG2; assay: Reversal of human ABCG2-mediated multidrug resistance in HEK293/R482 cells assessed as fold-change in topotecan IC50 at 1 uM after 72 hrs by CCK8 relative to topotecan IC50; format: cell-based; procedure, shortened: as §3
S1-M1-80 [8] = assay: Induction of apoptosis in human S1-M1-80 cells harboring ABCG2 (unknown origin) assessed as late apoptotic cells at 10 uM incubated for 48 hrs by annexin V/propidium iodide staining based flow cytometry (reference value: 2.9%); format: functional
HEK293 [9] = assay: Effect on topotecan-induced cytotoxicity against HEK293 cells assessed as fold change in topotecan IC50 at 3 uM after 72 hrs by CCK8 assay relative to topotecan IC50; format: cell-based; settings: human, hek293, 72 h; procedure, shortened: as §1
HEK293 [10] = assay: Effect on etoposide-induced cytotoxicity against HEK293 cells assessed as fold change in etoposide IC50 at 3 uM after 72 hrs by CCK8 assay relative to etoposide IC50; format: cell-based; settings: human, hek293, 72 h; procedure, shortened: as §1
HEK293 [11] = assay: Cytotoxicity against HEK293 cells overexpressing human ABCG2 after 72 hrs by CCK8 assay; format: ADME, cell-based; settings: HEK293, 72 h
Procedure, shortened: (§4)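 Cells seeded at 5000/well, allowed 24 h, then exposed to a concentration series for 72 h at 37 °C in DMSO vehicle (up to 0.5% v/v). HEK293 lines were read with CCK-8 and cancer lines with MTT. IC50 was taken from fitted dose-response curves over at least three independent experiments. Lines were kept drug-free for 7 days before assay.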

HEK293 [12] = assay: Effect on etoposide-induced cytotoxicity against HEK293 cells assessed as fold change in etoposide IC50 at 0.5 uM after 72 hrs by CCK8 assay relative to etoposide IC50; format: cell-based; settings: human, hek293, 72 h; procedure, shortened: as §1
S1-M1-80 [13] = assay: Cytotoxicity against human S1-M1-80 cells harboring ABCG2 (unknown origin) after 72 hrs by MTT assay; format: functional, cell-based; settings: S1-M1-80, 72 h; procedure, shortened: as §4
[14] = target: T2, ATP-dependent translocase ABCB1; assay: Reversal of human ABCB1-mediated multidrug resistance in HEK293/MDR19 cells assessed as fold change in colchicine IC50 at 2 uM after 72 hrs by CCK8 relative to colchicine IC50; format: cell-based; procedure, shortened: as §3
[15] = target: T1, Broad substrate specificity ATP-binding cassette transporter ABCG2; assay: Reversal of ABCG2 (unknown origin)-mediated multidrug resistance in human S1-M1-80 cells assessed as fold-change in mitoxantrone IC50 at 3 uM after 72 hrs by MTT assay relative to mitoxantrone IC50; format: cell-based; settings: s1-m1-80, 72 h; procedure, shortened: as §2

T2 sequence (P08183 whole entry): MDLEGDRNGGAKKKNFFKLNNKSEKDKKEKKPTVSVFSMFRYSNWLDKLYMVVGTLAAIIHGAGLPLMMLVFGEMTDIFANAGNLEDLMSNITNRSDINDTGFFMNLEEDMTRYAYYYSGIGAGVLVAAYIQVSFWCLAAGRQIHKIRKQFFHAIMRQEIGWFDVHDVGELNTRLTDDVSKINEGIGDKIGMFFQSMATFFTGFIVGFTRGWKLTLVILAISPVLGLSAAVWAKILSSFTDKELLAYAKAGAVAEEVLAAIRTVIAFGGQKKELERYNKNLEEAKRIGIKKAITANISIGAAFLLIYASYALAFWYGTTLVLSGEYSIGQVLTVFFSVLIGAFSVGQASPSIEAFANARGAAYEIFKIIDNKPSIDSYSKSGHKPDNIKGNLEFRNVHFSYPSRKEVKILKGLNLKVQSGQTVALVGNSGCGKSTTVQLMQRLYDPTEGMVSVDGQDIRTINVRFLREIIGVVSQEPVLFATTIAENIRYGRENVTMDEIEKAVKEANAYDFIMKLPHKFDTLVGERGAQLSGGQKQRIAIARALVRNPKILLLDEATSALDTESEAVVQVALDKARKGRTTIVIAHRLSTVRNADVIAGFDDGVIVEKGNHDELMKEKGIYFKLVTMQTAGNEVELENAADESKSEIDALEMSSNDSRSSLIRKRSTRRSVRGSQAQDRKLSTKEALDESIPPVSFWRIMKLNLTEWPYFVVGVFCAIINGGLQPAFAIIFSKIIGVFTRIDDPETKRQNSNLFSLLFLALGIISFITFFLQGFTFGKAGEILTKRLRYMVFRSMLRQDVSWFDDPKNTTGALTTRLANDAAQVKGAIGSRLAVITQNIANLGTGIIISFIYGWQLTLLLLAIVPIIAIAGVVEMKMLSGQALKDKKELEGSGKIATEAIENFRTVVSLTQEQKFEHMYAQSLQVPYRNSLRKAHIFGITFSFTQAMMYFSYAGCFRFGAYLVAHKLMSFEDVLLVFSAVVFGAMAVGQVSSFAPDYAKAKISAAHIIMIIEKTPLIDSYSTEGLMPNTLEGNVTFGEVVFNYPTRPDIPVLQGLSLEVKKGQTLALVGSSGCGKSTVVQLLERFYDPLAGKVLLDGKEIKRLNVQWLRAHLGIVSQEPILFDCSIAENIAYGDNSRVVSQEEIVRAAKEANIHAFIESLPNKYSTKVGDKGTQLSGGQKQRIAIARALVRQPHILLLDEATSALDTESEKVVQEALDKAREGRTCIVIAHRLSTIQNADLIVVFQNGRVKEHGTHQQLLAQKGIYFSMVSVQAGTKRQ

fold change (FC) [5]: 9.8
fold change (FC) [6]: 0.9
fold change (FC) [7]: 3.9
fold change (FC) [14]: 0.8
SMILES: C=CC(C)(C)c1cc(/C=C/C(=O)c2ccc(O)cc2)c(OC)cc1O [LICOAGROCHACONE A]
fold change (FC) (NCI-H460): 1.7
fold change (FC) [1]: 2.6
fold change (FC) (HEK293 [2]): 1
Activity (S1-M1-80 [3]): 0.8%
fold change (FC) (HEK293 [4]): 0.9
Activity (S1-M1-80 [8]): 2.9%
fold change (FC) (HEK293 [9]): 1
fold change (FC) (HEK293 [10]): 0.8
IC50 (HEK293 [11]): 10 to 50 µM
fold change (FC) (HEK293 [12]): 0.7
IC50 (S1-M1-80 [13]): 10 to 50 µM
fold change (FC) [15]: 48.1
